Measured values from article PMC2233905 (The Journal of General Physiology, 2004).

What was measured:
[1] = system: outward currents of ventricular cardiomyocytes; settings: concentrations <10 μM; ref Berul and Morad, 1995; cited from earlier work
Kv1.1 = settings: concentrations up to 10 μM; ref Suessbrich et al., 1996; cited from earlier work
hEag1 channels = molecular target: T1, hEag1 channels (Homo sapiens, UniProt O95259); assay: Inside-out patch recordings of hEag1 currents; assay type: cell-based; settings: for rate of block: inside-out, 500 nM astemizole
T1 sequence (O95259 1-989): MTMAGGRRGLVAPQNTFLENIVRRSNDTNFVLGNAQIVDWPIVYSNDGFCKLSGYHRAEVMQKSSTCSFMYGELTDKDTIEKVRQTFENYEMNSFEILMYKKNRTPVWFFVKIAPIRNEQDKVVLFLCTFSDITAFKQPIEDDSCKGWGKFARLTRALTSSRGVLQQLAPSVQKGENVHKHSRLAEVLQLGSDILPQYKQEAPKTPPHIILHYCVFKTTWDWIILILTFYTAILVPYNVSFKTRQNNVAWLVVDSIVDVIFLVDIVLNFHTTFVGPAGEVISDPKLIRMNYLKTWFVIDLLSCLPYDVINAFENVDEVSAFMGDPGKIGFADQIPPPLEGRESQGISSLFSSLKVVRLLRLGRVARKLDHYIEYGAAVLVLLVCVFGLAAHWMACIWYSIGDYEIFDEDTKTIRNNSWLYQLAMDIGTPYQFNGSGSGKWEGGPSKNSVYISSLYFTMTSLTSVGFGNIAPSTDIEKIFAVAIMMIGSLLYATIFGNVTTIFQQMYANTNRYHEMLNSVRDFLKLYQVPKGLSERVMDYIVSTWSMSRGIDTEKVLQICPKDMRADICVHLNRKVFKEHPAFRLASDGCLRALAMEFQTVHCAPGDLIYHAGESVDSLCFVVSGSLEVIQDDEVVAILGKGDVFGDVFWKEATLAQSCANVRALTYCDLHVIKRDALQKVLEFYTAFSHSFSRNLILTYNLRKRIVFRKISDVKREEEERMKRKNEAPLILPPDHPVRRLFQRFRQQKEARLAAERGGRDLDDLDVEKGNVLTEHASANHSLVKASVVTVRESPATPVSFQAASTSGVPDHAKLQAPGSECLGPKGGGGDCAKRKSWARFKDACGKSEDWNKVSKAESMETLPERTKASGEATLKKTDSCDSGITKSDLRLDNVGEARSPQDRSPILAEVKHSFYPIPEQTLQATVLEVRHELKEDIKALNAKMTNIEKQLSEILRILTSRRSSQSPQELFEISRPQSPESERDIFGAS
In short: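 Inside-out patches from hEag1-expressing cells at room temperature. Pipette: 145 NaCl, 5 KCl, 3 CaCl2, 1 MgCl2, 10 HEPES/NaOH pH 7.4. Successive 6-s pulses at 80 mV with drug applied for 2.5 s. Current ratios to preapplication traces were fitted with a single exponential to give the block time constant.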

Kv2.1 = molecular target: T2, Kv2.1 (Homo sapiens, UniProt Q14721); assay: Kv2.1 channels; assay type: cell-based; settings: concentrations up to 10 μM, unpublished data
T2 sequence (Q14721 1-858): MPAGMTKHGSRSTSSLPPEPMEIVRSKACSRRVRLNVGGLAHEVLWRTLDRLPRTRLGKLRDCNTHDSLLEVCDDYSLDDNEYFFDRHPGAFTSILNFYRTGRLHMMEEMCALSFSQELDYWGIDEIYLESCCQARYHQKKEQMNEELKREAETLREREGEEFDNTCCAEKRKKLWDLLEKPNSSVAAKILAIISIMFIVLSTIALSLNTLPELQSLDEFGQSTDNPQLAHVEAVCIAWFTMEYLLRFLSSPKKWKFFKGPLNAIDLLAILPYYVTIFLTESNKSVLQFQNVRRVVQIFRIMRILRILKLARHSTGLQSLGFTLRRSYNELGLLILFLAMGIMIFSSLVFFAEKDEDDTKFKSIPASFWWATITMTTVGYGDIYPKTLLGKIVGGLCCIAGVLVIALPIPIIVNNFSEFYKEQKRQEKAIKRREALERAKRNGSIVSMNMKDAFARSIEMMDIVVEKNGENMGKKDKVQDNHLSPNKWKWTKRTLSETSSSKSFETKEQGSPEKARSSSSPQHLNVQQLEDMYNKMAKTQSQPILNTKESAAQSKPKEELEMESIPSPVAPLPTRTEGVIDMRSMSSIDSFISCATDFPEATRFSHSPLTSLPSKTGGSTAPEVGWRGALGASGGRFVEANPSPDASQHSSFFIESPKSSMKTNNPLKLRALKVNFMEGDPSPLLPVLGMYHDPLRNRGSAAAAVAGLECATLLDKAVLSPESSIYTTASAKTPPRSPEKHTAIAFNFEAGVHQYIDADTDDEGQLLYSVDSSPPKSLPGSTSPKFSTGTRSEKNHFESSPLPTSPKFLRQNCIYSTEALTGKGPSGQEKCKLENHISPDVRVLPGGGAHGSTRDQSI

For `COc1ccc(CCN2CCC(Nc3nc4ccccc4n3Cc3ccc(F)cc3)CC2)cc1` [astemizole], the effect on currents [1] is given as “no effects”, the effect on current (Kv1.1) is given as “no significant effects” and the “time constant of block in inside-out patches” value (hEag1 channels; bath pH 6.0, pipette pH 7.4, 80 mV) is given as 387 ms. The “reversal of block on 2-s washout during the depolarization” value (hEag1 channels; inside-out patches) was “did not recover”, the rate of block (hEag1 channels; pHint 6.4) was 6.7 ± 2 s⁻¹ and the rate of block (hEag1 channels; pHint 7.4) was 2.8 ± 0.2 s⁻¹. The effect on current (Kv2.1) was “no significant effects”.
